From PubChem BioAssay
Shown are actives, neighbours in structure and some others; about 1.8% of the full set was active somewhere.
TNAP inh noacc – inhibitors of human TNAP without phosphate acceptor. P05186. hit rate 0.26% among 200,000. AID 1012. inhibition, % at 20 µM. purified TNAP, CDP-star luminescence, 30 min;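 active = tissue-nonspecific alkaline phosphatase inhibition above about 50% at 20 µM in the single-dose screen, limit read from the data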;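 note: 0% = DMSO negative control and 100% = EDTA positive control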
Target sequence (P05186 whole entry, looked up): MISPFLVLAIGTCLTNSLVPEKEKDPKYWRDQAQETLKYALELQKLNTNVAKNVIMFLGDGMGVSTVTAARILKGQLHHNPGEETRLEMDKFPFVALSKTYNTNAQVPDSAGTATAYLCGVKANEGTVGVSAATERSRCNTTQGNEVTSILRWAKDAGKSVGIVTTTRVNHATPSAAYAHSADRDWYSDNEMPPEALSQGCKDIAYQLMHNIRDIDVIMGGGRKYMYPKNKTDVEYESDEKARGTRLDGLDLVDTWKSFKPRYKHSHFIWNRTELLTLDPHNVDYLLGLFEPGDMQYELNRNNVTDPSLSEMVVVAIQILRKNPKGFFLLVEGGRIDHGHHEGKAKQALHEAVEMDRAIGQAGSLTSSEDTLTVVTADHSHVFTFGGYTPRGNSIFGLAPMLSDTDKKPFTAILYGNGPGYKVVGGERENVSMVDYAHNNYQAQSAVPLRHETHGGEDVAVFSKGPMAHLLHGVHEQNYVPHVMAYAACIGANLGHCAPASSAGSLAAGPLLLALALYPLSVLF
Insulin prom up – MIN6 insulin promoter up-regulation; MIN6 insulin promoter-GFP reporter, high-content imaging; hits give high values; z-score at 5 µM; hit rate 0.3% among 190,000; AID 1625;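 active = z-score above 3 at 5 µM with at least 500 cells counted in the well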
TNAP inh hiacc – TNAP (human) inhibition, high acceptor | P05186 | purified TNAP, CDP-star luminescence, 1 M DEA | inhibition, % at 20 µM | hit rate 0.03% among 200,000 | AID 1135;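 active = over 50% inhibition of tissue-nonspecific alkaline phosphatase at 20 µM in the single-dose screen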;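 note: plate controls were DMSO wells for no effect and EDTA-quenched wells as full inhibition for full effect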
p47phox inh – blocks human p47phox regulatory protein of NADPH oxidases; hit rate 0.53% among 220,000; p47phox/p22phox peptide binding, fluorescence polarization, 2 h; inhibition, % at 24.7 µM; P14598; AID 1274;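 active = inhibition above about 30%, limit read from the data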;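 note: 0% = p47phox with labelled peptide and 100% = labelled peptide alone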
Autophagy mod – alters autophagy in cells. MEF GFP-LC3 puncta imaging; test concentration mostly 10 µM. calls only at 10 µM (by protocol). hit rate 0.98% among 190,000. AID 463193;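 active = percentage of spot-positive cells more than 3 SD above its plate mean, without a fluorescence outlier flag or 80% toxicity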;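 note: spot-positive cell cutoff set from DMSO-treated cells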
TNAP act hiacc – activators of human TNAP at high phosphate acceptor concentration; 200,000 tested, under 10 active; AID 1136; purified TNAP, CDP-star luminescence, 1 M DEA, 30 min; hits give high values; 0 = EDTA background, 1 = DMSO-only activity; P05186; activation factor at 20 µM;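 active = activation factor at least 2 at 20 µM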
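Assay system: human TNAP; Input: enzyme diluted 1/800 final; Reagent: CDP-star luminogenic substrate at 100 µM final; Timing: 30 min, room temperature; Signal: luminescence; Evaluation: TNAP activation factor scaled between EDTA and DMSO control wells.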
Numbers without * were called inactive; i = inactive; · = no result shown; + = active, no number; ! = not confirmed by another sample.

SMILES	TNAP inh noacc	Insulin prom up	TNAP inh hiacc	p47phox inh	Autophagy mod	TNAP act hiacc
O=C(CO/N=C/c1ccc(OC(F)F)cc1)NC1CCCCCC1	-3	0	-4	2	+	1
COc1ccc(S(=O)(=O)N2CCC(C(=O)NCCc3ccc4c(c3)OCO4)CC2)cc1	-21	-0.61	-4	42*	i	1
Cc1cccc(SC2CCN(Cc3nc(CC4CC4)no3)CC2)c1	-3	-0.13	-1	41*	i	1
CCc1ccc(OCC(=O)N(C)C)c(Br)c1	-14	-0.68	-6	-4	+	1.1
COc1ccc(NC(=O)c2ccccc2NC(=O)CSc2ccc(Cl)cc2)cc1	-13	0.84	-2	6	+	1
CC(C)CC(=O)Nc1ccc(-c2nc3ccccc3c(=O)[nH]2)cc1	-8	-0.05	-3	4	i	1
Cc1ccc(C)c(N2CCN(CCCNC(=O)Cn3cccc3C(=O)c3ccccc3C)CC2)c1	-3	-0.45	-4	-10	+	1
Cc1cc(C)c(C)c(S(=O)(=O)N2CCNCC2)c1C	-11	-0.86	-7	20	+	1.1
COc1ccc(N=C2S/C(=C\c3ccc(N4CCOCC4)o3)C(=O)N2CCc2c[nH]c3ccccc23)cc1	16	·	12	-70	+	0.9
COc1cc(C2C(C(=O)OC(C)C)=C(C)Nc3ncnn32)cc(OC)c1OC (stereo unspecified)	-13	-0.95	-9	-5	+	1.1
C=CCOC(=O)C1C(=O)CC(C)(O)C(C(=O)OCC=C)C1c1ccc(N(C)C)cc1 (stereo unspecified)	-8	·	-1	-3	i	1
Nc1ccccc1Oc1c(F)c(F)c(Oc2ccccc2N)c(F)c1F	-6	0.31	-2	-3	i	1
COc1ccc(N2C(=O)C3CCCN3C2c2cc(OC)c(OC)c(OC)c2)cc1 (stereo unspecified)	-15	1.6	-5	35*	i	1.1
COc1cccc(/C=C/C(=O)Nc2ccc3c(c2)OCCO3)c1OC	-7	-0.58	-3	-3	+	1
NS(=O)(=O)c1ccc(CCNC(=O)c2cccc(OC(F)F)c2)cc1	-4	-0.43	-1	-28	+	1
CC(C)N(Cc1ccccc1)C(=O)CSc1nccn1C	-17	-0.98	-2	-3	+	1
COc1ccc(/C=C2\SC(=O)N(CC(=O)NNC(=O)c3ccccc3O)C2=O)cc1	-218	0.56	1	15	i	1
O=C(COC(=O)c1n[nH]c2ccccc12)NC(=O)NC1CCCCC1	7	-0.02	-2	-8	i	1
COc1cccc(C(=O)NC2CC3CCCC(C2)N3CC(=O)Nc2ccc(N(C)C)cc2)c1 (stereo unspecified)	-12	-0.12	-7	-4	i	1.1
O=C(c1ccccc1)c1nn(-c2ccccc2)c(=O)cc1C(F)(F)F	-6	1.2	0	-9	i	1
COc1ccc(/C=C2\SC(=O)N(CC(=O)NNC(=O)c3ccccc3O)C2=O)cc1OC	-138	·	7	34*	i	0.9
COCCCNC(=O)C(C#N)c1nc2ccccc2nc1N1CCCC1 (stereo unspecified)	·	·	·	-22	i	·
O=C(CSc1n[nH]c(-c2ccccc2)n1)Nc1ccc(Br)cn1	57*	-0.57	2	-26	i	1
CCCCC(=O)Nc1ccc2c(c1)nc1n2CCSC1	-1	3.2*	-5	1	i	1
CCOc1ccc(CCNC(=O)COC(=O)/C=C/c2ccc(OCC#N)c(OC)c2)cc1OCC	-9	-1	-6	-4	i	1.1
SMILES	TNAP inh noacc	Insulin prom up	TNAP inh hiacc	p47phox inh	Autophagy mod	TNAP act hiacc
Cc1ccc(CNC(=O)Cn2cccc2C(=O)c2ccccc2C)cc1	1	0.6	0	-10	i	1
Cc1ccc(CNC(=O)c2ccccc2NC(=O)CSc2nnnn2C)cc1	-6	0	0	0	+	1
O=C(CNC(=O)C12CC3CC(CC(C3)C1)C2)N/N=C\c1ccccn1	-12	-0.03	-6	-14	i	1.1
COCCNCC#CCOc1ccc(OC)cc1	-12	0.28	-4	-7	i	1
COc1c2c(nc3ccccc13)OC(C(C)(O)COC(C)=O)C2 (stereo unspecified)	-2	3.3*	-8	-2	i	1.1
CCOc1ccc2nc(NC(=O)c3cccc(-c4cc5ccccc5oc4=O)c3)sc2c1	-14	-0.37	-1	57*	i	1
CN(c1ccccc1)S(=O)(=O)c1cccc(C(=O)NCCc2ccc(O)c(O)c2)c1	51*	·	13	-5	i	0.9
CCCCSc1cnn(-c2ccccc2)c(=O)c1SCCCC	-2	·	-3	65*	i	1
Nc1cccc2nc3ccccc3cc12	-11	-4.2	-7	-1	+	1.1
O=C(O)c1cc(-c2ccccc2)n[nH]1	86*	0.31	2	3	i	1
NC(=S)c1c(Cl)cc(C(F)(F)F)cc1Cl	·	-0.48	·	-2	·	·
Cc1c([N+](=O)[O-])c(C(=O)Sc2ccc(Br)cc2)nn1C	·	-0.01	·	39*	·	·
Cc1ccc(S(=O)(=O)/N=S(\C)CC2CC2(Cl)Cl)cc1 (stereo unspecified)	-14	·	-9	-6	i	1.1
CCCCOc1ccc(C(=O)C(CN2CCOCC2)c2ccccc2)cc1 (stereo unspecified)	-8	·	-3	0	+	1
O=[N+]([O-])c1ccc(N/N=C/c2cn(-c3ccccc3)nc2-c2ccccc2)cc1	20	·	17	-8	+	0.8
O=C(CCN1C(=O)c2ccc([N+](=O)[O-])cc2C1=O)Nc1nccs1	-9	0.42	-4	-2	+	1
Cc1ccc(-c2cc(C(=O)O)n[nH]2)s1	77*	0.19	-1	5	i	1
CCc1ccc(C2CC(=O)N3CN(c4ccccc4)CSC3=C2C#N)cc1 (stereo unspecified)	9	0.19	2	-23	i	1
CCCCCCOC(=O)C(C#N)c1nc2ccccc2nc1N1CCN(CC)CC1 (stereo unspecified)	3	-0.41	7	-21	+	0.9
CCN(CC)CCCNc1oc(-c2cccc(Cl)c2)nc1C#N	-8	-0.9	-6	-14	+	1.1
